In ChEMBL document CHEMBL4732112, “Synthesis and in vitro evaluation of novel spiroketopyrazoles as acetyl-CoA carboxylase inhibitors and potential antitumor agents” (Eur J Med Chem, 2021):
Activity calls are given as the source filed them. The rule behind the calls is not given here.

Legend:
Acetyl-CoA carboxylase 1 [1] = target: T1, Acetyl-CoA carboxylase 1 (Homo sapiens, UniProt Q13085); experiment: Inhibition of recombinant human C-terminal His-tagged ACC1 (1 to 2383 residues) expressed in baculovirus infected Sf9 insect cells at 5 uM preincubated for 15 mins followed by substrate addition and measured after 60 mins by ADP-glo luminescence assay relative to control
Acetyl-CoA carboxylase 1 [2] = target: T1, Acetyl-CoA carboxylase 1; experiment: Inhibition of recombinant human C-terminal His-tagged ACC1 (1 to 2383 residues) expressed in baculovirus infected Sf9 insect cells at 0.1 uM preincubated for 15 mins followed by substrate addition and measured after 60 mins by ADP-glo luminescence assay relative to control
A549 [3] = experiment: Antiproliferative activity against human A549 cells assessed as cell growth inhibition at 10 uM after 72 hrs by MTT assay relative to control; format: functional; settings: read-out: GI
Procedure, shortened: (§1)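 Cells were DMEM/10% FBS cultures at 37 °C, 5% CO2, seeded at 3×10^3 per well and exposed for 72 h after 24 h attachment. Read-out was MTT with formazan in DMSO and absorbance at 550 nm, expressed as inhibition rate versus control.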

HepG2 [4] = experiment: Antiproliferative activity against human HepG2 cells assessed as cell growth inhibition at 10 uM after 72 hrs by MTT assay relative to control; format: functional; settings: read-out: GI; procedure, shortened: as §1
A549 [5] = experiment: Antiproliferative activity against human A549 cells assessed as cell growth inhibition after 72 hrs by MTT assay; format: functional, cell-based; settings: A549, 72 h
Procedure, shortened: (§2)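 HepG2, A549 or MDA-MB-231 cells grown in DMEM with 10% FBS and penicillin/streptomycin at 37 °C, 5% CO2. Seeded at 3×10^3 per well, left 24 h, then exposed to a range of concentrations for 72 h. MTT added for 4 h, formazan dissolved in DMSO, absorbance read at 550 nm. Mean ± SD, n=3.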

MDA-MB-231 = experiment: Antiproliferative activity against human MDA-MB-231 cells assessed as cell growth inhibition after 72 hrs by MTT assay; format: functional, cell-based; settings: MDA-MB-231, 72 h; procedure, shortened: as §2
Acetyl-CoA carboxylase 1 [6] = target: T1, Acetyl-CoA carboxylase 1; experiment: Inhibition of ACC1 in human HepG2 cells assessed as reduction in intracellular malonyl-CoA level at 10 uM measured after 48 hrs by ELISA relative to control; format: cell-based
Procedure, shortened: (§3)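 HepG2 cells plated and exposed to the compound at several concentrations for 48 h. Cells washed with PBS, lysed in 1% Triton X-100 and spun 12000 rpm, 4 °C, 15 min. Malonyl-CoA measured by ELISA kit and triglyceride by GPO-POP kit, each normalised to BCA protein. Reported relative to control, mean ± SD, n=3.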

Acetyl-CoA carboxylase 1 [7] = target: T1, Acetyl-CoA carboxylase 1; experiment: Inhibition of ACC1 in human HepG2 cells assessed as reduction in intracellular triglyceride level at 10 uM measured after 48 hrs by GPO-PAP method relative to control; format: cell-based; procedure, shortened: as §3
HepG2 [8] = experiment: Antiproliferative activity against human HepG2 cells assessed as cell viability at 0.5 uM measured after 5 days in presence of 25 uM palmitate by MTT assay relative to control; format: functional; settings: HepG2, 120 h, time 5 day, read-out: Activity
Procedure, shortened: (§4)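 HepG2 treated with 0.5 μM plus 0, 10 or 25 μM palmitate for 1, 3 and 5 days. Palmitate was complexed with 5% fatty-acid-free BSA from a 5 mM solution, then diluted in serum-free DMEM to final concentration. Viability (% control) by MTT. Mean ± SD, n=3.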

HepG2 [9] = experiment: Antiproliferative activity against human HepG2 cells assessed as cell viability at 0.5 uM measured after 5 days by MTT assay relative to control; format: functional; settings: HepG2, 120 h, time 5 day, read-out: Activity; procedure, shortened: as §4
HepG2 [10] = experiment: Cell cycle arrest in human HepG2 cells assessed as accumulation at G0/G1 phase measured after 48 hrs by propidium iodide staining based flow cytometry; format: functional; settings: dose 1-10 µM
HepG2 [11] = experiment: Cell cycle arrest in human HepG2 cells assessed as accumulation at G0/G1 phase at 1 uM measured after 48 hrs by propidium iodide staining based flow cytometry (reference value: 56.24%); format: functional
HepG2 [12] = experiment: Cell cycle arrest in human HepG2 cells assessed as accumulation at S phase at 10 uM measured after 48 hrs by propidium iodide staining based flow cytometry (reference value: 30.18%); format: functional
HepG2 [13] = experiment: Cell cycle arrest in human HepG2 cells assessed as reduction in cyclin D1 expression measured after 48 hrs by Western blot analysis; format: functional, cell-based; settings: dose 1-10 µM
Procedure, shortened: (§5)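 HepG2 cells treated for 48 h and lysed. Lysates cleared at 12000 rpm for 15 min and protein measured by BCA. Run on SDS-PAGE, transferred to PVDF, blocked in 5% BSA, primary antibody at 4 °C overnight, then DyLight 800 secondary. Infrared imaging and densitometry against β-actin. Mean ± SD, n=3.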

HepG2 [14] = experiment: Cell cycle arrest in human HepG2 cells assessed as reduction in cyclin D1 expression at 10 uM measured after 48 hrs by Western blot analysis relative to control; format: functional; design: scale not given: the % may be the effect or the level left; procedure, shortened: as §5
HepG2 [15] = experiment: Induction of apoptosis in human HepG2 cells assessed as chromatin shrinkage at 1 to 10 uM measured after 48 hrs by Hoechst 33258 staining based fluorescence microscopic analysis; format: functional, cell-based; settings: dose 1-10 µM
Procedure, shortened: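 HepG2 cells exposed to varying concentrations for 48 h in 6-well plates. Stained with Hoechst 33258 in the dark for 20 min, then nuclear morphology inspected by fluorescence microscopy.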

HepG2 [16] = experiment: Induction of apoptosis in human HepG2 cells assessed as early apoptotic cells at 1 uM measured after 48 hrs by Annexin V-FITC/propidium iodide staining based flow cytometry (reference value: 4.03%); format: functional
Procedure, shortened: (§6)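 HepG2 cells incubated with the stated concentrations for 48 h, harvested, and stained with Annexin V-FITC and propidium iodide protected from light. Viable, early apoptotic, late apoptotic and necrotic fractions quantified by flow cytometry. Mean ± SD, n=3.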

HepG2 [17] = experiment: Induction of apoptosis in human HepG2 cells assessed as late apoptotic cells at 1 uM measured after 48 hrs by Annexin V-FITC/propidium iodide staining based flow cytometry (reference value: 0.19%); format: functional; procedure, shortened: as §6
HepG2 [18] = experiment: Induction of apoptosis in human HepG2 cells assessed as necrotic cells at 1 uM measured after 48 hrs by Annexin V-FITC/propidium iodide staining based flow cytometry (reference value: 0.22%); format: functional; procedure, shortened: as §6
HepG2 [19] = experiment: Induction of apoptosis in human HepG2 cells assessed as early apoptotic cells at 5 uM measured after 48 hrs by Annexin V-FITC/propidium iodide staining based flow cytometry (reference value: 4.03%); format: functional; procedure, shortened: as §6
HepG2 [20] = experiment: Induction of apoptosis in human HepG2 cells assessed as late apoptotic cells at 5 uM measured after 48 hrs by Annexin V-FITC/propidium iodide staining based flow cytometry (reference value: 0.19%); format: functional; procedure, shortened: as §6
HepG2 [21] = experiment: Induction of apoptosis in human HepG2 cells assessed as early apoptotic cells at 10 uM measured after 48 hrs by Annexin V-FITC/propidium iodide staining based flow cytometry (reference value: 4.03%); format: functional; procedure, shortened: as §6
HepG2 [22] = experiment: Induction of apoptosis in human HepG2 cells assessed as increase in PARP cleavage at 1 to 10 uM measured after 48 hrs by Western blot analysis; format: functional, cell-based; settings: dose 1-10 µM
Procedure, shortened: (§7)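 Western blots for Bcl-2, Bax, cleaved caspase-3 and cleaved PARP in HepG2 cells after 48 h treatment (1, 5, 10 μM for PARP). Lysates cleared, protein quantified by BCA, run on SDS-PAGE to PVDF, blocked in 5% BSA, primary overnight at 4 °C, DyLight 800 secondary. Infrared scanning and densitometry normalized to β-actin. Mean ± SD, n=3.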

HepG2 [23] = experiment: Induction of apoptosis in human HepG2 cells assessed as increase in Bax expression measured after 48 hrs by Western blot analysis; format: functional, cell-based; settings: dose 1-10 µM; procedure, shortened: as §7

- inhibition (Acetyl-CoA carboxylase 1 [1]): 100%
- inhibition (Acetyl-CoA carboxylase 1 [2]): 86.2%
- IC50 (A549 [5]): 550 nM
- IC50 (MDA-MB-231): 1650 nM
- inhibition (Acetyl-CoA carboxylase 1 [6]): 31.4%
- inhibition (Acetyl-CoA carboxylase 1 [7]): 36.7%
SMILES: CC(C)(C)n1cc2c(n1)C(=O)CC1(CCN(C(=O)c3cc(-c4ccncc4)nc4ccccc34)CC1)O2
- inhibition of growth at 10 µM (A549 [3]): 79.3%
- inhibition of growth at 10 µM (HepG2 [4]): 80.1%
- viability at 0.5 µM (HepG2 [8]): 87.1%
- viability at 0.5 µM (HepG2 [9]): 33.1%
- Activity (HepG2 [10]): Dose-dependent effect
- Activity (HepG2 [11]): 67.68%
- Activity (HepG2 [12]): 6.48%
- Activity (HepG2 [13]): Dose-dependent effect
- Activity (HepG2 [14]): 43.92%
- Activity (HepG2 [15]): Active
- Activity (HepG2 [16]): 11.6%
- Activity (HepG2 [17]): 12.7%
- Activity (HepG2 [18]): 3.61%
- Activity (HepG2 [19]): 18.9%
- Activity (HepG2 [20]): 32.6%
- Activity (HepG2 [21]): 41.6%
- Activity (HepG2 [22]): Active
- Activity (HepG2 [23]): Dose-dependent effect
